Here are results for six compounds from ChEMBL document CHEMBL3600328, “Bayesian models trained with HTS data for predicting β-haematin inhibition and in vitro antimalarial activity” (Bioorg Med Chem, 2015).

Series [1] in a line: Inhibition of beta-hematin formation. In kind it is physicochemical. A digest of the protocol:
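NP-40 detergent-mediated β-haematin formation assay, run per an earlier-published protocol.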

The subject of another series is Plasmodium falciparum. Put plainly: Antimalarial activity against CQ-sensitive Plasmodium falciparum NF54 assessed as inhibition of parasite growth. Format: functional, organism-based.

By IC50 is commonly meant the concentration at which inhibition is half-maximal. For `COc1cc(-c2nc3cc([N+](=O)[O-])ccc3[nH]2)ccc1O`, the IC50 was 22 µM in series [1] and greater than 10 µM in the series on Plasmodium falciparum.

Consider `Nc1cc(O)c2ccccc2n1`, for which the concentration for half-maximal inhibition (IC50) was 85 µM in series [1] and greater than 10 µM in the series with Plasmodium falciparum.

For `O=C(O)c1cc(-c2ccc(-c3ccccc3)cc2)nc2ccccc12`, the concentration for half-maximal inhibition (IC50) was 46 µM in series [1] and greater than 10 µM in the series on Plasmodium falciparum.

Regarding `Cc1ccc(C(=O)C2=C(O)C(=O)N(Cc3cccnc3)[C@H]2c2ccc(Cl)c(Cl)c2)o1`, the results for the half-inhibitory concentration (IC50) (in series [1]; in the series with Plasmodium falciparum) were 88 µM and greater than 10 µM, respectively.

`C=C[C@H]1CN2CC[C@@H]1C[C@@H]2Cc1ccnc2ccccc12`: the IC50 was 66 µM in series [1] and 0.082 µM in the series with Plasmodium falciparum.

In the case of `CN(C)CCNc1cc(-c2ccc3ccccc3c2)nc2ccccc12`, the concentration for half-maximal inhibition (IC50) in series [1] amounted to 26 µM; in the series with Plasmodium falciparum it was 0.079 µM.
